Compounds with a hit are over-represented: about 2.1% of the library has one in this group of screens.
CCR6 antag = antagonists of human CCR6 receptor. P51684. CHO-K1 CCR6 PathHunter beta-arrestin, luminescence, CCL20-stimulated. inhibition, % at 20 µM. 340,000 compounds, 0.49% hits. AID 493098;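 active means compounds whose inhibition of the agonist-driven luminescence signal at 20 µM reaches about 50%, limit read from the data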;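 further: cells stimulated with CCL20 at 14 nM final; plate controls were DMSO with CCL20 for no effect and DMSO without agonist for full effect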
CXCR6 inh = CXCR6 (human) receptor inhibition; O00574; CHO-K1 PathHunter CXCR6 beta-arrestin, luminescence; inhibition, % at 20 µM; 360,000 compounds, 0.36% hits; in the data active means inhibition above about 34%, passing the limit was not always enough;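 further: antagonist mode with CXCL16 agonist at 10 nM final; 0% = 10 nM CXCL16 with DMSO and 100% = unstimulated wells without agonist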
APJ antag = APJ receptor antagonism. P35414. CHO-K1 APJ beta-arrestin complementation, luminescence. inhibition, % at 20 µM. 330,000 compounds, 0.32% hits;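 active means inhibition above about 40% at 20 µM, limit read from the data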;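 further: cells challenged with 10 nM apelin-13 agonist together with compound; plate controls were apelin-13 plus DMSO wells for no effect and DMSO wells lacking apelin-13 for full effect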
m5-HT2A agonist = agonists of mouse serotonin 5-HT2A receptor (HTR2A); 360,000 compounds, 0.66% hits; AID 624169; CHO-K1 mHTR2A beta-arrestin complementation, luminescence; percent of 30 µM serotonin response; activation, % at 7.6 µM; P35363;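 active means activation above a run cutoff, the mean activation of all tested compounds plus 3 SD, cut at about 14% in these data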;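 further: 0% = plate median of compound wells and 100% = 30 µM serotonin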
APJ ag = activates the human apelin receptor APJ; P35414; CHO-K1 APJ PathHunter beta-arrestin, luminescence; 0% DMSO wells, 100% apelin; activation, % at 20 µM; 330,000 compounds, 0.11% hits; AID 2520;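 active means activation more than six SD over the plate average, tested at 20 µM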;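 further: 0% = DMSO alone and 100% = apelin-13 at 10 nM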
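Assay system: CHO-K1 APJ beta-arrestin complementation cell line / Compound: single test compound dose, 20 µM final, 1% DMSO / Times: overnight seeding, 90 min compound at 25 °C, 1 h detection / Technique: beta-gal luminescence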
EBI2 block = antagonists of human EBI2 receptor; AID 651636; P32249; inhibition, % at 5 µM; 360,000 compounds, 0.81% hits; EBI2 beta-arrestin recruitment, luminescence, 7a,25-OHC stimulated; in the data active means inhibition above about 38%;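 further: enzyme fragment complementation signal reports receptor beta-arrestin coupling in cells; 0% = agonist plus DMSO wells and 100% = wells without agonist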
Target sequence (P32249 whole entry, looked up, the tested form may be a part): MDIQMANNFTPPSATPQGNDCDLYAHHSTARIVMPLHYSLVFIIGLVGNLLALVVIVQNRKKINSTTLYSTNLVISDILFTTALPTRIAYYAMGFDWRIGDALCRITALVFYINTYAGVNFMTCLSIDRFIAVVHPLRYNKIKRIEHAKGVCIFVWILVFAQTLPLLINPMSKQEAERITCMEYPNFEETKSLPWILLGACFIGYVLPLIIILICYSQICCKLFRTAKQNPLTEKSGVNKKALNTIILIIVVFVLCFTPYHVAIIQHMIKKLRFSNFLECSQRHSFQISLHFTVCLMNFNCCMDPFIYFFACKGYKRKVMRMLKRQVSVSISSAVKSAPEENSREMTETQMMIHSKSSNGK
EBI2 antag conf = EBI2 (human) antagonism, single concentration confirmation. shares compounds with EBI2 block. EBI2 beta-arrestin luminescence, 7a,25-OHC antagonism. inhibition, % at 5 µM. 2,400 compounds, 29% hits. AID 651997;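 active means inhibition of at least 50%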
EBI2 agonist = counter-screen for EBI2 antagonists: EBI2 agonist activity; 2,400 tested, under 10 active; activation, % at 5 µM; shares compounds with EBI2 block; EBI2-expressing cells, agonist mode, luminescence, 60 min; 0% vehicle, 100% 7α,25-dihydroxycholesterol control;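 active means activation of at least 50%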
bGal cs = inhibits E. coli beta-galactosidase, counter-screen for EBI2 antagonists | purified beta-galactosidase, luminescent Galacton Star, 15 min | inhibition, % at 5 µM | 2,400 compounds, 1% hits | shares compounds with EBI2 block;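 active means replicate-average signal at least 3 plate SD below neutral wells, shown as high inhibition, flagging enzyme-inhibiting false positives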;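 further: 0% = DMSO wells with enzyme and 100% = wells lacking enzyme; higher means stronger loss of beta-gal luminescence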
Active calls of the source: *.

`CCOC(=O)C1=C(N)N(c2ccccc2Oc2ccccc2)C(=O)C1` gave CCR6 antag 12.2, CXCR6 inh 30.5, APJ antag 8.8, m5-HT2A agonist 2.8, APJ ag 0.1 and EBI2 block -3.5.
`COCCCN1C(=O)c2ccc(C(=O)Nc3ccc(OC)cc3)cc2C1=O` gave CCR6 antag 8.6, CXCR6 inh -3.1, APJ antag 7.0, m5-HT2A agonist 5.5, APJ ag -2.6, EBI2 block 58.1*, EBI2 antag conf 48.8, EBI2 agonist 2.2 and bGal cs 1.0.
`O=C(NCCc1ccccc1)c1ccc(CS(=O)Cc2ccc(Cl)cc2)o1` (stereo unspecified) gave CCR6 antag 10.0, CXCR6 inh -4.2, APJ antag 1.6, m5-HT2A agonist 2.3, APJ ag -2.3, EBI2 block 60.0*, EBI2 antag conf 35.2, EBI2 agonist 0.7 and bGal cs 6.7.
Screening C[C@@H]1CC[C@]2(C(=O)O[C@@H]3O[C@H](CO)[C@@H](O)[C@H](O)[C@H]3O)CC[C@]3(C)C(=CCC4[C@@]5(C)CC[C@H](O[C@@H]6OC[C@H](O)[C@H](O[C@@H]7O[C@H](CO)[C@@H](O)[C@H](O)[C@H]7O)[C@H]6O)C(C)(C)C5CC[C@]43C)C2[C@]1(C)O (stereo partly specified) returned CCR6 antag -23.8, CXCR6 inh -3.3, APJ antag 1.7, m5-HT2A agonist 9.4, APJ ag -2.6 and EBI2 block 1.2.
For O=C(/C=C/c1cccc(Br)c1)NCC1CCCCC1 the results were CCR6 antag 21.0, CXCR6 inh -1.6, APJ antag -0.5, m5-HT2A agonist -7.2, APJ ag -2.8, EBI2 block 42.5*, EBI2 antag conf 34.6, EBI2 agonist -0.8 and bGal cs -18.0.
`COc1ccccc1C(=O)N1CCN(C(=O)c2oc3c(C)c(C)ccc3c2C)CC1` gave CXCR6 inh -16.4, m5-HT2A agonist 5.2, EBI2 block 51.3*, EBI2 antag conf 43.3, EBI2 agonist 0.1 and bGal cs -20.0.
Screening CCCCn1c2ccc(C)cc2c2nnc(SCCN3CCCCC3)nc21 returned CCR6 antag 13.2, CXCR6 inh 1.3, APJ antag -2.7, m5-HT2A agonist -15.1, APJ ag -2.3, EBI2 block 69.2*, EBI2 antag conf 28.1, EBI2 agonist 0.2 and bGal cs 2.2.
C(=C\c1ccccc1)/CN1CCN(C(CCc2ccccc2)c2nnnn2-c2ccc3c(c2)OCCO3)CC1 (stereo unspecified) was read as CXCR6 inh 8.2, m5-HT2A agonist -3.6 and EBI2 block 28.4.

Screens deposited in PubChem BioAssay by several laboratories.
